In ChEMBL document CHEMBL3352772, “2-Pyridyl thiazoles as novel anti-Trypanosoma cruzi agents: structural design, synthesis and pharmacological evaluation” (Eur J Med Chem, 2014):

Tests used:
[1] = biological target: Cruzipain (Trypanosoma cruzi) (UniProt P25779); test: Inhibition of recombinant Trypanosoma cruzi cruzain using Z-Phe-Argaminomethylcoumarin as fluorogenic substrate preincubated at 100 uM for 10 mins before substrate addition by fluorimetry
Procedure, shortened: (§1)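 Recombinant cruzain at 0.5 nM in 0.1 M sodium acetate pH 5.5 with 5 mM DTT and 0.01% Triton X-100. Compound pre-incubated with enzyme 10 min at a single screening concentration. […] Fluorescence followed 5 min at ex 340/em 440 nm. Activity relative to DMSO control; at least two independent experiments in triplicate.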

[2] = tested on: Trypanosoma cruzi; test: Antitrypanosomal activity against trypomastigote forms of Trypanosoma cruzi Y infected in LLC-MK2 cells assessed as reduction in viable parasites after 24 hrs by Neubauer chamber counting method; type: functional, organism-based; details: LLC-MK2, 24 h
Procedure, shortened: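 Bloodstream trypomastigotes (Y strain) taken from supernatants of infected LLC-MK2 cells kept in RPMI-1640 with 10% FBS and gentamycin at 37 °C, 5% CO2. Plated at 4×10^5 cells/well with five concentrations of inhibitor in DMSO. Incubated 24 h at 37 °C, 5% CO2. Motile parasites counted in a Neubauer chamber. % inhibition taken against untreated cultures; IC50 from non-linear regression.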

[3] = tested on: Trypanosoma cruzi; test: Trypanocidal activity against epimastigote forms of Trypanosoma cruzi Y assessed as reduction in viable parasites after 11 days by Neubauer chamber counting method; type: functional, organism-based; details: 264 h
Procedure, shortened: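 Y-strain epimastigotes grown at 26 °C in LIT medium with 10% FBS, hemin, R9 and gentamycin. Seeded at 10^6 cells/well and exposed in triplicate to 1.23, 3.70, 11.11, 33.33 and 100 µg/mL inhibitor in DMSO. Incubated 11 days at 26 °C. Viable parasites counted in a Neubauer chamber against untreated culture. IC50 from non-linear regression; experiment run in duplicate.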

[4] = tested on: HepG2; test: Cytotoxicity against human HepG2 cells after 48 hrs by; type: cell-based; details: HepG2, 48 h
Procedure, shortened: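 HepG2 cells in supplemented Eagle's MEM, 3000 cells/well, plated onto predispensed compounds. Incubated 48 h at 37 °C, 80% humidity, 5% CO2. Viability read by CellTiter-Glo luminescence.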

[5] = biological target: Cruzipain (Trypanosoma cruzi, UniProt P25779); test: Inhibition of recombinant Trypanosoma cruzi cruzain using Z-Phe-Argaminomethylcoumarin as fluorogenic substrate preincubated for 10 mins before substrate addition by fluorimetry
Chain of Cruzipain (P25779 whole entry): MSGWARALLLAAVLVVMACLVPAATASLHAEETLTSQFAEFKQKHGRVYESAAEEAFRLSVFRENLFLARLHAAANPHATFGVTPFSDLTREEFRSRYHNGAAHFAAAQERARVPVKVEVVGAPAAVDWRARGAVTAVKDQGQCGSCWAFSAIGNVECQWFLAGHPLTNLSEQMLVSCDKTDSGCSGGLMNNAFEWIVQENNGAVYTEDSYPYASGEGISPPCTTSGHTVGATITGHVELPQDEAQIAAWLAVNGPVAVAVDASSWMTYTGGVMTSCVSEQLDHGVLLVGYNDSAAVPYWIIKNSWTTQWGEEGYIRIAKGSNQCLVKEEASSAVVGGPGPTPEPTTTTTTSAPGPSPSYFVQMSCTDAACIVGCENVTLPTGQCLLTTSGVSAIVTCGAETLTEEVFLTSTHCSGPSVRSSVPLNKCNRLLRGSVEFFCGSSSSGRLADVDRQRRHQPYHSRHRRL
Procedure, shortened: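 IC50 against recombinant cruzain (0.5 nM) in 0.1 M sodium acetate pH 5.5, 5 mM DTT, 0.01% Triton X-100. At least seven inhibitor concentrations, each pre-incubated 10 min with enzyme. Z-FR-AMC at 2.5 µM, fluorescence ex 340/em 440 nm followed 5 min. Two independent experiments in triplicate, normalized to DMSO control.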

[6] = biological target: Cruzipain (Trypanosoma cruzi) (UniProt P25779); test: Inhibition of recombinant Trypanosoma cruzi cruzain using Z-Phe-Argaminomethylcoumarin as fluorogenic substrate preincubated at 75 uM for 10 mins before substrate addition by fluorimetry; procedure, shortened: as §1
[7] = biological target: Cruzipain (Trypanosoma cruzi) (UniProt P25779); test: Inhibition of recombinant Trypanosoma cruzi cruzain using Z-Phe-Argaminomethylcoumarin as fluorogenic substrate preincubated at 50 uM for 10 mins before substrate addition by fluorimetry; procedure, shortened: as §1

Chain of Cruzipain (Trypanosoma cruzi) (P25779 123-467 limits assumed): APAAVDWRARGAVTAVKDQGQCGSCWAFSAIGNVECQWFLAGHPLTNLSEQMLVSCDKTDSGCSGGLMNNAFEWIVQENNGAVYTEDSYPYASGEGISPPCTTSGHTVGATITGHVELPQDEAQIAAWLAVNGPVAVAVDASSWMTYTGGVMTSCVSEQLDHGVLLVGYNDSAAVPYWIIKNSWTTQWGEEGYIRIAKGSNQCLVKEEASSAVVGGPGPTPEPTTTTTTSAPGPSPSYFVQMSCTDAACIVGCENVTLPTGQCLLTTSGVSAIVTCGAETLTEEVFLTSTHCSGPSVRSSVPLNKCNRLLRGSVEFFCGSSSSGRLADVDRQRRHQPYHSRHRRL

| SMILES | inhibition [1] [%] | IC50 [2] [µM] | IC50 [5] [µM] | inhibition [6] [%] | inhibition [7] [%] | IC50 [3] [µM] | IC50 [4] [µM] |
| --- | --- | --- | --- | --- | --- | --- | --- |
| O=[N+]([O-])c1ccc(-c2csc(N/N=C/c3ccccn3)n2)cc1 | 12 | 153 |  |  |  | 4.4 | 100 |
| O=[N+]([O-])c1cccc(-c2csc(N/N=C/c3ccccn3)n2)c1 | 85 | 74.2 | 1.3 |  |  | 2.5 | 100 |
| C(=N\Nc1nc(-c2ccccc2)cs1)/c1ccccn1 |  | 5.4 |  | 9 |  | 8.3 | 100 |
| Clc1ccc(-c2csc(N/N=C/c3ccccn3)n2)cc1 |  | 3.8 |  | -1 |  | 3.8 | 100 |
| C/C(=N\Nc1nc(-c2ccc(F)cc2)cs1)c1ccccn1 | 89 | 3.8 | 0.3 |  |  | 2.8 | 91.2 |
| Cc1ccc(-c2csc(N/N=C/c3ccccn3)n2)cc1 | 23 | 16.8 |  |  |  | 3.8 | 100 |
| Fc1ccc(-c2csc(N/N=C/c3ccccn3)n2)cc1 |  | 72.7 |  |  | 22 | 3.5 | 18.2 |
| C/C(=N\Nc1nc(-c2ccc(Cl)c(Cl)c2)cs1)c1ccccn1 | 89 | 3.1 | 0.4 |  |  | 5 | 100 |
| C/C(=N\Nc1nc(-c2cccc([N+](=O)[O-])c2)cs1)c1ccccn1 |  | 3.9 |  | 10 |  | 2.4 | 100 |
| COc1ccc(-c2csc(N/N=C/c3ccccn3)n2)cc1 |  | 4.8 |  | 20 |  | 5.6 | 100 |
| C/C(=N\NC(N)=S)c1ccccn1 | 5 | 2.8 |  |  |  | 4.5 |  |
| N/C(S)=N/N=C/c1ccccn1 | 1 | 17.3 |  |  |  | 120 |  |
| C/C(=N\Nc1nc(-c2ccc([N+](=O)[O-])cc2)cs1)c1ccccn1 |  | 36.7 |  | 11 |  | 5.2 | 100 |

Now those with a lower IC50 [2], led by results:

| inhibition [1] [%] | IC50 [2] [µM] | IC50 [5] [µM] | inhibition [6] [%] | inhibition [7] [%] | SMILES | IC50 [3] [µM] | IC50 [4] [µM] |
| --- | --- | --- | --- | --- | --- | --- | --- |
| 3 | 2.1 |  |  |  | C(=N\Nc1nc(-c2ccc3ccccc3c2)cs1)/c1ccccn1 | 8.3 | 100 |
| 90 | 1.7 | 0.4 |  |  | C/C(=N\Nc1nc(-c2ccc(C)cc2)cs1)c1ccccn1 | 2.5 | 100 |
| 10 | 2.6 |  |  |  | Cc1sc(N/N=C/c2ccccn2)nc1-c1ccc(Br)cc1 | 18.3 | 100 |
|  | 1.2 |  | 0 |  | Clc1ccc(-c2csc(N/N=C/c3ccccn3)n2)c(Cl)c1 | 4.8 | 100 |
| 93 | 1.1 | 1.3 |  |  | C/C(=N\Nc1nc(-c2ccccc2)cs1)c1ccccn1 | 2.7 | 91.2 |
| -8 | 2.1 |  |  |  | C/C(=N\Nc1nc(-c2ccc(Br)cc2)cs1)c1ccccn1 | 2.1 | 100 |
| 95 | 2.1 | 0.04 |  |  | COc1ccc(-c2csc(N/N=C(\C)c3ccccn3)n2)cc1 | 14.7 | 100 |
| 81 | 1.9 | 4.8 |  |  | C/C(=N\Nc1nc(-c2ccc(Cl)cc2Cl)cs1)c1ccccn1 | 14.9 | 100 |
| 21 | 1.2 |  |  |  | Clc1ccc(-c2csc(N/N=C/c3ccccn3)n2)cc1Cl | 4 | 100 |
| 27 | 2.3 |  |  |  | C/C(=N\Nc1nc(-c2ccc(Br)cc2)c(C)s1)c1ccccn1 | 2.3 | 85.1 |
| 86 | 2.2 | 9.5 |  |  | Brc1ccc(-c2csc(N/N=C/c3ccccn3)n2)cc1 | 2.2 | 100 |
| 94 | 2 | 0.01 |  |  | C/C(=N\Nc1nc(-c2ccc3ccccc3c2)cs1)c1ccccn1 | 4.1 | 100 |
| -3 | 2.1 |  |  |  | C/C(=N/Nc1nc(-c2ccc(Cl)cc2)cs1)c1ccccn1 | 2.5 | 100 |
